Measured values reported in ChEMBL document CHEMBL1122350, “Ferric ion sequestering agents. 11. Synthesis and kinetics of iron removal from transferrin of catechoyl derivatives of desferrioxamine B” (J Med Chem, 1983).
Each block holds one molecule with its values, some of them ahead of it.

Assays:
[1] = target: Serotransferrin (Homo sapiens) (UniProt P02787); assay: Ability to remove iron from transferrin, at a concentration of 0.2 mM, expressed as % iron removal in 30 minutes; type: functional
Chain of Serotransferrin (Homo sapiens) (P02787 whole entry): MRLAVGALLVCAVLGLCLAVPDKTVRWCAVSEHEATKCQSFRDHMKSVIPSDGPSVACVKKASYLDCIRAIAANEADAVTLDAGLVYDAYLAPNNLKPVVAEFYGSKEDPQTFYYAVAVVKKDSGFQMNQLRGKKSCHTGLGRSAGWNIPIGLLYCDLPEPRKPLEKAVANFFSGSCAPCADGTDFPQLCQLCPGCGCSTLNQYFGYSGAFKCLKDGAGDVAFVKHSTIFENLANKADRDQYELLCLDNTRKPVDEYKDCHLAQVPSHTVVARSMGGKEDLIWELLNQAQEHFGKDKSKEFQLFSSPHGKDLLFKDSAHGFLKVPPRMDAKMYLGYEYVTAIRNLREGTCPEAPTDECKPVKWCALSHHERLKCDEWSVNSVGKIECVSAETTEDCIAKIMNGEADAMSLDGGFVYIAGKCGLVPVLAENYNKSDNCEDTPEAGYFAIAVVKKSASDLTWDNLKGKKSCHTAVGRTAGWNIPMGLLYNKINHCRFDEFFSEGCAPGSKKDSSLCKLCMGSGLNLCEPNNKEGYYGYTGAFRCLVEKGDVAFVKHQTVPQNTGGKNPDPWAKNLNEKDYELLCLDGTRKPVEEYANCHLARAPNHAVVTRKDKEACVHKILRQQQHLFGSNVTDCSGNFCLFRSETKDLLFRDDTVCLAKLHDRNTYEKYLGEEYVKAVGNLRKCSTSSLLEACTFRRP
Summary of the method: (§1)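 Diferric transferrin was made from apotransferrin saturated with fresh Fe(NTA)2^3-, then gel-filtered in 0.1 M NaClO4/0.1 M Tris-HCl pH 7.4 (≥95% saturation by A280/A466 ≤24, A428/A466 = 0.85). The ligand was dissolved in 0.1 M Tris-HCl pH 7.4 with slight heating and mixed 1:1 with transferrin ([Fe2Tf] 2.9 × 10^-5 M) at 25.0 °C. Visible spectra were followed at 466 nm, and % iron removed was read at 30 min.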

[2] = target: Serotransferrin (Homo sapiens) (UniProt P02787); conditions: 500 mM
[3] = Relative effectiveness at a concentration of 0.2mM, on removal of Fe from transferrin as compared to Desferal; type: functional
Summary of the method: (§2)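 Iron removal was measured spectrophotometrically from diferric transferrin (2.9 × 10^-5 M) in 0.1 M Tris-HCl pH 7.4 at 25.0 °C. A rough second-order rate constant k2 was taken as the % iron removed after 30 min divided by the initial ferric transferrin and ligand concentrations. The value is expressed as the ratio to the Desferal k2.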

[4] = target: Serotransferrin (Homo sapiens) (UniProt P02787); assay: Ability to remove iron from transferrin, at a concentration of 0.1 mM, expressed as % iron removal in 30 minutes; type: functional; conditions: 0.2 mM; in the assay text read “0.2 mM” for “0.1 mM”; summary of the method: as §1
[5] = target: Serotransferrin (Homo sapiens) (UniProt P02787); assay: Ability to remove iron from human iron transport protein transferrin, at a concentration of 1.2mM, expressed as % iron removal in 30 minutes; type: functional; summary of the method: as §1
[6] = target: Serotransferrin (Homo sapiens) (UniProt P02787); assay: Ability to remove iron from human iron transport protein transferrin, at a concentration of 0.1 mM, expressed as % iron removal in 30 minutes; type: functional; summary of the method: as §1
[7] = Relative effectiveness at a concentration of 0.1 mM, on removal of Fe from transferrin as compared to Desferal; type: functional; summary of the method: as §2
[8] = target: Serotransferrin (Homo sapiens) (UniProt P02787); assay: Ability to remove iron from human iron transport protein transferrin, at a concentration of 0.2 mM, expressed as % iron removal in 30 minutes; type: functional; summary of the method: as §1
[9] = Relative effectiveness at a concentration of 20 mM, on removal of Fe from transferrin as compared to Desferal; type: functional
[10] = target: Serotransferrin (Homo sapiens) (UniProt P02787); assay: Ability to remove iron from human iron transport protein transferrin, at a concentration of 20 mM, expressed as % iron removal in 30 minutes; type: functional

Structure (SMILES): O=C(O)CN(CCN(CC(=O)O)CC(=O)O)CC(=O)O
Fe removed [1]: 0%
Fe removed [2]: 37%

Structure (SMILES): O=C(N[C@H]1COC(=O)[C@@H](NC(=O)c2cccc(O)c2O)COC(=O)[C@@H](NC(=O)c2cccc(O)c2O)COC1=O)c1cccc(O)c1O
Ratio [3]: 120
Fe removed [8]: 6%

Structure (SMILES): CC(=O)N(O)CCCCCNC(=O)CCC(=O)N(O)CCCCCNC(=O)CCC(=O)N(O)CCCCCN
Ratio [9]: 1
Fe removed [10]: 5%

More lines, main results first:

Fe removed [4]: 3%
Fe removed [5]: 18%
Structure (SMILES): CC(=O)N(O)CCCCCNC(=O)CCC(=O)N(O)CCCCCNC(=O)CCC(=O)N(O)CCCCCNC(=O)c1ccc(C(=O)O)c(O)c1O
Ratio [3]: 130

Fe removed [6]: 2%
Structure (SMILES): CC(=O)N(O)CCCCCNC(=O)CCC(=O)N(O)CCCCCNC(=O)CCC(=O)N(O)CCCCCNC(=O)c1cccc(O)c1O
Ratio [7]: 180
